Measured values taken from ChEMBL document CHEMBL4619802, “Discovery and Characterization of Pure RhlR Antagonists against Pseudomonas aeruginosa Infections” (J Med Chem, 2020).
The source made the active and inactive calls. No cut-off for these calls is given here.

Key:
[1] = target: T1, HTH-type quorum-sensing regulator RhlR (Pseudomonas aeruginosa (strain ATCC 15692 / PAO1 / 1C / PRS 101 / LMG12228)) (UniProt P54292); assay: Antagonist activity at Pseudomonas aeruginosa RhlR expressed in Escherichia coli DH5alpha assessed as relative protein activity at 100 uM incubated for 1.5 hrs in presence of N-butyryl-L-homoserine lactone by luminescence reporter gene assay relative to control; parameters: scale not given: the % may be the effect or the level left
T1 sequence (whole entry): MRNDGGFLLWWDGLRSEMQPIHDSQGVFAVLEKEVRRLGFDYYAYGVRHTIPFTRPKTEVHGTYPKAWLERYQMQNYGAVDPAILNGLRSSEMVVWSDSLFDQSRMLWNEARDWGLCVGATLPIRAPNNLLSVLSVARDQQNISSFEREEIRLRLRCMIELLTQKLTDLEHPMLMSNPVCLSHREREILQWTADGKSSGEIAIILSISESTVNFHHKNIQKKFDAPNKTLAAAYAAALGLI
In short: (§1)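 E. coli DH5α sdiA mutant carrying RhlR and rhlA::lacZ plasmids, at OD595 0.3 in LB. Compound given with BHL (10 µM per footnote) and 0.4% arabinose, 37 °C for 1.5 h.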

[2] = target: T1, HTH-type quorum-sensing regulator RhlR (Pseudomonas aeruginosa (strain ATCC 15692 / PAO1 / 1C / PRS 101 / LMG12228)); assay: Agonist activity at Pseudomonas aeruginosa RhlR expressed in Escherichia coli DH5alpha assessed as relative protein activity at 100 uM incubated for 1.5 hrs by luminescence reporter gene assay relative to control
[3] = target: T1, HTH-type quorum-sensing regulator RhlR (Pseudomonas aeruginosa (strain ATCC 15692 / PAO1 / 1C / PRS 101 / LMG12228)); assay: Modulation of RhlR in Pseudomonas aeruginosa assessed as biofilm formation at 100 uM incubated for 24 hrs under static condition by crystal violet staining based assay relative to control
[4] = target: T1, HTH-type quorum-sensing regulator RhlR (Pseudomonas aeruginosa (strain ATCC 15692 / PAO1 / 1C / PRS 101 / LMG12228)); assay: Antagonist activity at Pseudomonas aeruginosa RhlR expressed in Escherichia coli DH5alpha assessed as relative protein activity at 10 uM incubated for 1.5 hrs in presence of N-butyryl-L-homoserine lactone by luminescence reporter gene assay relative to control; parameters: scale not given: the % may be the effect or the level left; in short: as §1
[5] = target: T1, HTH-type quorum-sensing regulator RhlR (Pseudomonas aeruginosa (strain ATCC 15692 / PAO1 / 1C / PRS 101 / LMG12228)); assay: Antagonist activity at RhlR in Pseudomonas aeruginosa assessed as rhamnolipid production at 10 uM incubated for 24 hrs by Orcinol staining based assay relative to control; parameters: scale not given: the % may be the effect or the level left
[6] = target: T1, HTH-type quorum-sensing regulator RhlR (Pseudomonas aeruginosa (strain ATCC 15692 / PAO1 / 1C / PRS 101 / LMG12228)); assay: Antagonist activity at RhlR in Pseudomonas aeruginosa assessed as rhamnolipid production at 100 uM incubated for 24 hrs by Orcinol staining based assay relative to control; parameters: scale not given: the % may be the effect or the level left
Pseudomonas aeruginosa [7] = assay: Antibacterial activity against Pseudomonas aeruginosa assessed as bacterial growth at 100 uM incubated for 24 hrs relative to control; assay type: functional
In short: (§2)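 P. aeruginosa overnight culture (OD595 1.0) diluted 1:20 in AB medium (pH 7.5, 1% glucose, casamino acids, arginine) with compound, in borosilicate bottles, 37 °C for 24 h without shaking. Growth taken as OD595 of the suspended culture. Attached cells washed twice with PBS, stained with 0.1% crystal violet for 10 min, dye eluted in ethanol and read at 545 nm.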

[8] = target: T1, HTH-type quorum-sensing regulator RhlR (Pseudomonas aeruginosa (strain ATCC 15692 / PAO1 / 1C / PRS 101 / LMG12228)); assay: Agonist activity at Pseudomonas aeruginosa RhlR expressed in Escherichia coli DH5alpha assessed as relative protein activity at 1000 uM incubated for 1.5 hrs by luminescence reporter gene assay relative to control
Pseudomonas aeruginosa [9] = assay: Antibacterial activity against Pseudomonas aeruginosa assessed as bacterial growth at 10 uM incubated for 24 hrs relative to control; assay type: functional; in short: as §2
[10] = target: T1, HTH-type quorum-sensing regulator RhlR (Pseudomonas aeruginosa (strain ATCC 15692 / PAO1 / 1C / PRS 101 / LMG12228)); assay: Modulation of RhlR in Pseudomonas aeruginosa assessed as biofilm formation at 10 uM incubated for 24 hrs under static condition by crystal violet staining based assay relative to control

Row | Structure (SMILES) | Activity [1] [%] | Activity [2] [%] | further results
1 | CCCCCC(O)CCc1ccc(O)c(OC)c1 (centres undefined) | 45 | 2 | –
2 | CCCCC(O)CC(=O)CCc1ccc(O)c(OC)c1 (centres undefined) | 62 | 2 | –
3 | CCCC(O)CC(=O)CCc1ccc(C)cc1 (centres undefined) | 76 | 1 | –
4 | CCCCCC(=O)/C=C/c1ccc(O)c(OC)c1 | 41 | 2 | –
5 | CCCCCC(O)/C=C\c1ccc(O)c(OC)c1 (centres undefined) | 79 | 3 | –
6 | CCCC(O)CC(=O)CCc1ccc(O)c(OCC)c1 (centres undefined) | 98 | 1 | –
7 | CCCCCC(=O)CCc1ccc(F)c(F)c1 | 55 | 4 | –
8 | CCCC(O)CC(=O)/C=C/c1ccccc1 (centres undefined) | 93 | 4 | –
9 | CCCCC[C@@H](O)C#Cc1ccc(F)c(F)c1 | 72 | 3 | –
10 | CCCC(O)CC(=O)CCc1ccc(F)c(F)c1 (centres undefined) | 49 | 1 | –
11 | CCCCCC(=O)C#Cc1ccc(F)c(F)c1 | 17 | 3 | Activity [3]: 56%; Activity [4]: 39%; Activity [5]: 60%; Activity [6]: 58%; Activity (Pseudomonas aeruginosa [7]): 88%; Activity [8]: 5%; Activity (Pseudomonas aeruginosa [9]): 100%; Activity [10]: 71%
12 | CCCC(O)CC(=O)/C=C/c1ccc(F)c(OC)c1 (centres undefined) | 43 | 1 | –
13 | CCCC(O)CC(=O)/C=C/c1ccc(O)c(OC)c1 (centres undefined) | 65 | 4 | Activity [3]: 65%; Activity [4]: 73%; Activity [5]: 73%; Activity [6]: 57%; Activity (Pseudomonas aeruginosa [7]): 95%; Activity [8]: 5%; Activity (Pseudomonas aeruginosa [9]): 102%; Activity [10]: 82%
14 | CCCC(O)CC(=O)CCc1cccc(O)c1 (centres undefined) | 81 | 2 | –
15 | CCCCCCC(O)CC(=O)CCc1ccc(O)c(OC)c1 (centres undefined) | 83 | 3 | –
16 | CCCC(O)CC(=O)CCc1ccc(OC)c(OC)c1 (centres undefined) | 94 | 1 | –
17 | CCCCC[C@H](O)C#Cc1ccc(O)c(OC)c1 | 34 | 3 | Activity (Pseudomonas aeruginosa [7]): inactive; Activity [10]: Active
18 | CCCC(O)CC(=O)CCc1ccc(O)c(O)c1 (centres undefined) | 47 | 2 | –
19 | CCCCCC(=O)/C=C/c1ccc(F)c(F)c1 | 51 | 4 | Activity [3]: 61%; Activity [4]: 53%; Activity [5]: 64%; Activity [6]: 62%; Activity (Pseudomonas aeruginosa [7]): 103%; Activity [8]: 3%; Activity (Pseudomonas aeruginosa [9]): 103%; Activity [10]: 80%
20 | CCCCC[C@@H](O)C#Cc1ccc(O)c(OC)c1 | 27 | 3 | Activity (Pseudomonas aeruginosa [7]): inactive; Activity [10]: Active
21 | CCCC(O)CC(=O)/C=C/c1ccc(C)cc1 (centres undefined) | 65 | 2 | –

Row | Structure (SMILES) | Activity [1] [%] | Activity [2] [%] | further results
22 | CCCC(O)CC(=O)/C=C/c1ccc(O)cc1 (centres undefined) | 51 | 1 | Activity (Pseudomonas aeruginosa [7]): inactive; Activity [10]: Active
23 | CCCC(O)CC(=O)/C=C/c1cccc(O)c1 (centres undefined) | 78 | 2 | –
24 | CCC[C@@H](O)C#Cc1ccc(F)c(F)c1 | 25 | 3 | Activity [3]: 60%; Activity [4]: 45%; Activity [5]: 60%; Activity [6]: 48%; Activity (Pseudomonas aeruginosa [7]): 102%; Activity [8]: 5%; Activity (Pseudomonas aeruginosa [9]): 98%; Activity [10]: 74%
25 | CCCC(O)CC(=O)CCc1ccc(N(C)C)cc1 (centres undefined) | 74 | 1 | –
26 | CCCC(O)CC(=O)CCc1ccc(O)c(F)c1 (centres undefined) | 73 | 1 | –
27 | CCCCCC(O)C#Cc1ccc(F)c(F)c1 (racemic) | 74 | 3 | –
28 | CCCC(O)CC(=O)/C=C/c1ccc(Cl)cc1 (centres undefined) | 64 | 1 | –
29 | CCCC(O)CC(=O)/C=C/c1ccc(O)c(F)c1 (centres undefined) | 60 | 2 | –
30 | CCCC(O)CC(=O)/C=C/c1ccc(O)c(OCC)c1 (centres undefined) | 91 | 1 | –
31 | CCCC(O)CC(=O)/C=C/c1ccc(F)c(F)c1 (centres undefined) | 20 | 2 | Activity [3]: 53%; Activity [4]: 60%; Activity [5]: 63%; Activity [6]: 50%; Activity (Pseudomonas aeruginosa [7]): 105%; Activity [8]: 5%; Activity (Pseudomonas aeruginosa [9]): 101%; Activity [10]: 72%
32 | CCCC(O)CC(=O)/C=C/c1cc(F)cc(OC)c1 (centres undefined) | 74 | 3 | –
33 | CCCC[C@@H](O)C#Cc1ccc(F)c(F)c1 | 67 | 3 | –
34 | CCCC(O)CC(=O)CCc1ccc(Cl)cc1 (centres undefined) | 69 | 2 | –
35 | CCCCC(O)C#Cc1ccc(F)c(F)c1 (racemic) | 71 | 4 | –
36 | CCCCC(=O)C#Cc1ccc(F)c(F)c1 | 16 | 4 | Activity [3]: 55%; Activity [4]: 29%; Activity [5]: 59%; Activity [6]: 49%; Activity (Pseudomonas aeruginosa [7]): 89%; Activity [8]: 6%; Activity (Pseudomonas aeruginosa [9]): 100%; Activity [10]: 75%
37 | CCCCCCCCCC(O)CC(=O)CCc1ccc(O)c(OC)c1 (centres undefined) | 36 | 2 | Activity (Pseudomonas aeruginosa [7]): inactive; Activity [10]: Active
38 | CCCCCC(O)/C=C/c1ccc(F)c(F)c1 (centres undefined) | 55 | 5 | –
39 | CCCCC[C@H](O)C#Cc1ccc(F)c(F)c1 | 67 | 4 | –
40 | CCCC(O)C#Cc1ccc(F)c(F)c1 (racemic) | 32 | 3 | Activity [3]: 60%; Activity [4]: 45%; Activity [5]: 73%; Activity [6]: 49%; Activity (Pseudomonas aeruginosa [7]): 104%; Activity [8]: 5%; Activity (Pseudomonas aeruginosa [9]): 100%; Activity [10]: 73%
41 | CCCC(O)CC(=O)CCc1cccc(OC)c1 (centres undefined) | 90 | 2 | –
42 | CCCC(O)CC(=O)/C=C/c1ccc(OC)cc1 (centres undefined) | 55 | 1 | Activity (Pseudomonas aeruginosa [7]): inactive; Activity [10]: Active

Row | Structure (SMILES) | Activity [1] [%] | Activity [2] [%] | further results
43 | CCCC(O)CC(=O)CCc1ccc(O)cc1 (centres undefined) | 64 | 3 | –
44 | CCCCCCCC(O)CC(=O)CCc1ccc(O)c(OC)c1 (centres undefined) | 90 | 2 | –
45 | CCC[C@H](O)C#Cc1ccc(F)c(F)c1 | 38 | 3 | Activity [3]: 64%; Activity [4]: 59%; Activity [5]: 59%; Activity [6]: 52%; Activity (Pseudomonas aeruginosa [7]): 99%; Activity [8]: 5%; Activity (Pseudomonas aeruginosa [9]): 98%; Activity [10]: 79%
46 | CCCCCC(O)/C=C/c1ccc(O)c(OC)c1 (centres undefined) | 41 | 2 | –
47 | CCCCCC(=O)C#Cc1ccc(O)c(OC)c1 | 29 | 3 | Activity (Pseudomonas aeruginosa [7]): inactive; Activity [10]: Active
48 | CCCCCC(O)C#Cc1ccc(O)c(OC)c1 (racemic) | 32 | 3 | Activity (Pseudomonas aeruginosa [7]): inactive; Activity [10]: Active
49 | CCCC(O)CC(=O)/C=C/c1ccc(OC)c(OC)c1 (centres undefined) | 69 | 1 | –
50 | CCCC(O)CC(=O)CCc1ccc(OC)cc1 (centres undefined) | 71 | 2 | –
51 | CCCCCC(O)CCc1ccc(F)c(F)c1 (centres undefined) | 61 | 5 | –
52 | CCCCCCCCC(O)CC(=O)CCc1ccc(O)c(OC)c1 (centres undefined) | 41 | 2 | Activity (Pseudomonas aeruginosa [7]): inactive; Activity [10]: Active
53 | CCCC(O)CC(=O)CCc1ccc(F)c(OC)c1 (centres undefined) | 79 | 1 | –
54 | CCCC(O)CC(=O)CCc1ccc(F)cc1 (centres undefined) | 51 | 2 | –
55 | CCCC(O)CC(=O)/C=C/c1ccc(F)cc1 (centres undefined) | 33 | 1 | –
56 | CCCC(O)CC(=O)CCc1ccccc1 (centres undefined) | 88 | 4 | –
57 | CCCC(O)CC(=O)CCc1cc(F)cc(OC)c1 (centres undefined) | 85 | 3 | –
58 | CCCC(O)CC(=O)/C=C/c1ccc(N(C)C)cc1 (centres undefined) | 53 | 2 | –
59 | CCCCCC(=O)CCc1ccc(O)c(OC)c1 | 49 | 2 | –
60 | CCCC(O)CC(=O)/C=C/c1ccc(C)c(C)c1 (centres undefined) | 72 | 2 | –
61 | CCCC(O)CC(=O)CCc1ccc(C)c(C)c1 (centres undefined) | 82 | 3 | –
62 | CCCC[C@H](O)C#Cc1ccc(F)c(F)c1 | 64 | 2 | –
